The M2OR odorant receptor database

Legend:
Settings in all cases: stereoisomer not certain
[1] = molecular target: T1, UniProt Q8VG27
T1 sequence (whole entry): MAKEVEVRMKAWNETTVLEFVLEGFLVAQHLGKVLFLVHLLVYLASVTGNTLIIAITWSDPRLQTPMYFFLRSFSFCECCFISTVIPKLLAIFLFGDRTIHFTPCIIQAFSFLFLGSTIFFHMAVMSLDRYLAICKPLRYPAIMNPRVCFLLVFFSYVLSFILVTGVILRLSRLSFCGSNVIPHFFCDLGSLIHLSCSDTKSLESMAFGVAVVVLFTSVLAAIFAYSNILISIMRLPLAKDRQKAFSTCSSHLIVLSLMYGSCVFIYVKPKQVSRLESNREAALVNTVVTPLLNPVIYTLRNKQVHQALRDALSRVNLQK
In short: (§1)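 Assay methods differ from source to source, frequently being transient luciferase assays in mammalian cell lines. For each receptor–molecule pair, the label responsive (active) applies when the original authors judged the measured signal statistically different from baseline, and non-responsive (inactive) applies otherwise.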

[2] = molecular target: T2, UniProt Q8VG53
T2 sequence (whole entry): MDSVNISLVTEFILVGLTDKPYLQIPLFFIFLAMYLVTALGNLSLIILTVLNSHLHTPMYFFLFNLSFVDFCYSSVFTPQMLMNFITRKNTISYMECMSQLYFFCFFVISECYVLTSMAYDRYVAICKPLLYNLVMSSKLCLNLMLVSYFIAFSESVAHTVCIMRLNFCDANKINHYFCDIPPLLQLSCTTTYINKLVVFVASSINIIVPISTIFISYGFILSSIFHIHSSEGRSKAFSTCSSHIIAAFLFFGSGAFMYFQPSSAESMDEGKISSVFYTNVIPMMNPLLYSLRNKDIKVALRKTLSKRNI
In short: as §1

[3] = molecular target: T3, UniProt Q8VG64
T3 sequence (whole entry): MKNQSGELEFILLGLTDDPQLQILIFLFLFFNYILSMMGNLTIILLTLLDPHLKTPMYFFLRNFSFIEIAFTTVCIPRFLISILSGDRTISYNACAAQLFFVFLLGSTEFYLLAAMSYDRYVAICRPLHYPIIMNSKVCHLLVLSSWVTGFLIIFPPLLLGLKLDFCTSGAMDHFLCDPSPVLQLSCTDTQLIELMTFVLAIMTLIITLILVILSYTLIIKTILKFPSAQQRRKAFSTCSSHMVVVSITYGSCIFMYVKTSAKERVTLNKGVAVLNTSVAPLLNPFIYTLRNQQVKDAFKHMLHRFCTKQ
In short: as §1

[4] = molecular target: T4, UniProt Q8VGB9
T4 sequence (whole entry): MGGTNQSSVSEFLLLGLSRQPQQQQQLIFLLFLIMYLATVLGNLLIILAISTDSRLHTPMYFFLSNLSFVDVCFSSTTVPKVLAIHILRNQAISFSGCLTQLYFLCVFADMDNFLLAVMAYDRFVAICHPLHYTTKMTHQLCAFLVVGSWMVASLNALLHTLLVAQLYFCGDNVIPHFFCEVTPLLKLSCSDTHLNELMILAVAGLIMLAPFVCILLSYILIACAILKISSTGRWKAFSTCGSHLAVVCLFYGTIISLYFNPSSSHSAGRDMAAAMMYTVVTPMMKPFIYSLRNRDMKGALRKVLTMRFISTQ
In short: as §1

[5] = molecular target: T5, UniProt Q8VGC6
T5 sequence (whole entry): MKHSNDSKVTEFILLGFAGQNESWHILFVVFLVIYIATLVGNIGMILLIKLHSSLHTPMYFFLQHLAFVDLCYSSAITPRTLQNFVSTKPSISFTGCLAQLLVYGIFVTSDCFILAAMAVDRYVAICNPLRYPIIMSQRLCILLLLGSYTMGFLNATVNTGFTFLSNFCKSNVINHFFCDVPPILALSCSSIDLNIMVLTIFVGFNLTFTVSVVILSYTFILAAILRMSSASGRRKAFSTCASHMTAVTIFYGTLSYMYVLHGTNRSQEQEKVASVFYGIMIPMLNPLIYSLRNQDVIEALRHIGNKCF
In short: as §1

[6] = molecular target: T6, UniProt Q8VGJ3
T6 sequence (whole entry): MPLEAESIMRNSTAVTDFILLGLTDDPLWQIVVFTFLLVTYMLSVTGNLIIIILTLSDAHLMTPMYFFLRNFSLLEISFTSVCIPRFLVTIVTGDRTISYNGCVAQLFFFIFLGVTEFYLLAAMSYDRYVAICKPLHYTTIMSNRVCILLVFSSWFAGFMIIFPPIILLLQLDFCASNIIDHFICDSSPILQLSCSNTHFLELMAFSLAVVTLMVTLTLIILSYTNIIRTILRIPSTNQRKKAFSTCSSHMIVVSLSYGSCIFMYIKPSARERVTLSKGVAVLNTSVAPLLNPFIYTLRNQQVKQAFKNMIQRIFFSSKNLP
In short: as §1

[7] = molecular target: T7, UniProt Q8VGL0
T7 sequence (whole entry): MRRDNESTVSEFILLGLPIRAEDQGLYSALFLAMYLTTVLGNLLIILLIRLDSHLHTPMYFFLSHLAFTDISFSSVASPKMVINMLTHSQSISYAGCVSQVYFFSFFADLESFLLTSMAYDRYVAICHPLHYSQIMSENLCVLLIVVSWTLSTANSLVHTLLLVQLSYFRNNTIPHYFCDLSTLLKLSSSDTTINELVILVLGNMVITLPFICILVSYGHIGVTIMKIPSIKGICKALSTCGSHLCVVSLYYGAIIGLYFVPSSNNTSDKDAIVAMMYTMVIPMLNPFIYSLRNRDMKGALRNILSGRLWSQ
In short: as §1

[8] = molecular target: T8, UniProt Q8VG49
T8 sequence (whole entry): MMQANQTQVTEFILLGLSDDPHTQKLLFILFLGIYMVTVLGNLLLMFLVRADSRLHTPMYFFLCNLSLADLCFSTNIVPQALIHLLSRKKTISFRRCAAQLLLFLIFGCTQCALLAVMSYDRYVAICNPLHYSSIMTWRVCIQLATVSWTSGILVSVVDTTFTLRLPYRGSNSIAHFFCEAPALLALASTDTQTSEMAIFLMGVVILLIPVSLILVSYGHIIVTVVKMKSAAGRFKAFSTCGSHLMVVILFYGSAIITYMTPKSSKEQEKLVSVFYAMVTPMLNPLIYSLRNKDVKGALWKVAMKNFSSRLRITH
In short: as §1

[9] = molecular target: T9, UniProt Q8VG77
T9 sequence (whole entry): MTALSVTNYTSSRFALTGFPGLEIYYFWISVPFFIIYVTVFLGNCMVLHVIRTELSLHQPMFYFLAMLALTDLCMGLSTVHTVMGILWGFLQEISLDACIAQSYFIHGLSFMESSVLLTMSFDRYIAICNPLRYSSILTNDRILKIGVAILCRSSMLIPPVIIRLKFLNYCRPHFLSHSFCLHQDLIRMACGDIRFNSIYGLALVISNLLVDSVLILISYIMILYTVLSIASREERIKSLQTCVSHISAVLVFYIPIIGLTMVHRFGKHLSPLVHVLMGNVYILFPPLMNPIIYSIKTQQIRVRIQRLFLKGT
In short: as §1

[10] = molecular target: T10, UniProt Q8VG96
T10 sequence (whole entry): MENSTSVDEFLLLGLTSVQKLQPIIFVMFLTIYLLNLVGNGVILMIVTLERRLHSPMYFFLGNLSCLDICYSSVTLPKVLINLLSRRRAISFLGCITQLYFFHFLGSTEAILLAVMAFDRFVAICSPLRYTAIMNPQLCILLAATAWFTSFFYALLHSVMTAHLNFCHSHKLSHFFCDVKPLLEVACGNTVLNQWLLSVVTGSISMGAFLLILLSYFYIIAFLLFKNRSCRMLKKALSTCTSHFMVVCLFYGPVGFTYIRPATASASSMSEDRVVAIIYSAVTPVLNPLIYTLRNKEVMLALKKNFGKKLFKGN
In short: as §1

[11] = molecular target: T11, UniProt Q8VGD7
T11 sequence (whole entry): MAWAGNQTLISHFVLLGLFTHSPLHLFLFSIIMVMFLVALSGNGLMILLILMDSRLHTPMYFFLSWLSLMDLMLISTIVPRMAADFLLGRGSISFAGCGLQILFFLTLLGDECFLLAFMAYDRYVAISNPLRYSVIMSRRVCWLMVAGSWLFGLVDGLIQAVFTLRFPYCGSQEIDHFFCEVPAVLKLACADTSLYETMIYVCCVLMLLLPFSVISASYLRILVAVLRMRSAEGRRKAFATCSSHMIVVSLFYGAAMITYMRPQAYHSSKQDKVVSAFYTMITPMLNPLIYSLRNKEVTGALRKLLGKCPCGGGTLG
In short: as §1

[12] = molecular target: T12, UniProt Q8VGH1
T12 sequence (whole entry): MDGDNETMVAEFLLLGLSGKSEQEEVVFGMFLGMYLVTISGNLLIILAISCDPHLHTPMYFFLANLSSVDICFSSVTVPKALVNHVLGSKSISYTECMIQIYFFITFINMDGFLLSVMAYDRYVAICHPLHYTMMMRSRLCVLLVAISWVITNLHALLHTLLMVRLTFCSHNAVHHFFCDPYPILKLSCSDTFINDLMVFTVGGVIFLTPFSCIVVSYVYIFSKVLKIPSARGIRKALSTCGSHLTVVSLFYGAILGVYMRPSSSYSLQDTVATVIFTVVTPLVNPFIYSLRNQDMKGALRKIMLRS
In short: as §1

[13] = molecular target: T13, UniProt Q8VGJ1
T13 sequence (whole entry): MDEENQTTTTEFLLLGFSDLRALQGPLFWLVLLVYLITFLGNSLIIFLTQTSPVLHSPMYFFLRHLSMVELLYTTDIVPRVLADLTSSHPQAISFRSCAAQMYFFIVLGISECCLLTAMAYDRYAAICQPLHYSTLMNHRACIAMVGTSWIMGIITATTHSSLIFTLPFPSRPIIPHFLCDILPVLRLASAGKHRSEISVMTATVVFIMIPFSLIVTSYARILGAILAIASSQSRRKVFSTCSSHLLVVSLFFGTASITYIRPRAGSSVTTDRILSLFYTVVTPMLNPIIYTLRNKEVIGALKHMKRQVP
In short: as §1

[14] = molecular target: T14, UniProt Q8VGJ5
T14 sequence (whole entry): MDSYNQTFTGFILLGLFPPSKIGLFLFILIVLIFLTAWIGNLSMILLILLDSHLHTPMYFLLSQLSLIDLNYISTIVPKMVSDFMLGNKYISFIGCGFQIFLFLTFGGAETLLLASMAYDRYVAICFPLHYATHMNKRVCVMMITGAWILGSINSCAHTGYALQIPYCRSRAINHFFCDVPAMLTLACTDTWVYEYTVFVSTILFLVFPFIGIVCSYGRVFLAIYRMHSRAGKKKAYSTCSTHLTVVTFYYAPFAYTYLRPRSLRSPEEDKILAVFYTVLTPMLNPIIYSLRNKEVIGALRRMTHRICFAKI
In short: as §1

[15] = molecular target: T15, UniProt Q8VGL7
T15 sequence (whole entry): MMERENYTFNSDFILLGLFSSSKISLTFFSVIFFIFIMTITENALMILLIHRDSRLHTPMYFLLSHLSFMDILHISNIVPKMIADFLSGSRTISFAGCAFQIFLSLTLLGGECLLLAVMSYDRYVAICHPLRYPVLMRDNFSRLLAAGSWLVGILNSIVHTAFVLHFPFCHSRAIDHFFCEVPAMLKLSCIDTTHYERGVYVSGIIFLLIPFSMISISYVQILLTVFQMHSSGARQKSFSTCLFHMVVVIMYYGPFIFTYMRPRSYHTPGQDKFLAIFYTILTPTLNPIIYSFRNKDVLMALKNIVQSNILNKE
In short: as §1

Measured: odorant receptor agonist call

Cc1ccc(C(C)C)c(O)c1
inactive: [1] | [2] | [3] | [4] | [5] | [6] | [7]

CCCCCC(=Cc1ccccc1)C(OC)OC
inactive: [1] | [2] | [3] | [4] | [5] | [6] | [7]

CCCC(C)C(=O)OCC (centres undefined)
inactive: [1] | [2] | [3] | [4] | [5] | [6] | [7]

Cc1occc1SSc1ccoc1C
inactive: [1] | [2] | [3] | [4] | [5] | [6] | [7]

C=C(C)C1CCC2(C)OC2C1 (centres undefined)
inactive: [1] | [2] | [3] | [4] | [5] | [6] | [7]

C=C1C2CCC(C2)C1(C)C (centres undefined)
inactive: [1] | [2] | [3] | [4] | [5] | [6] | [7]

CCCCCOC(=O)CCCCC
inactive: all assays above

C=C(CC)CCCC(C)(C)O
inactive: [1] | [2] | [3] | [4] | [5] | [6] | [7]
